Test results taken from ChEMBL document CHEMBL4316592, “Synthesis of new derivatives of boehmeriasin A and their biological evaluation in liver cancer” (Eur J Med Chem, 2019).
pIC50: −log10 of the molar value. Active and inactive are the calls of the source. The rule behind the calls is not given here.

Key:
Mahlavu [1] = assay: Cytotoxicity against human Mahlavu cells after 72 hrs by SRB assay; assay type: functional, cell-based; conditions: for IC50: mahlavu; for pIC50: Homo sapiens, Mahlavu, 72 h, read-out: IC50
In short: (§1)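 SRB assay. Cells plated per well (HCT116 3000; Huh7, Hep3B, HepG2, MCF-7 2000; Mahlavu, FOCUS, SNU475 1000) and grown 24 h. Compounds came from 20 mM DMSO stocks and were tested in triplicate, 40 to 2,5 (or 2,5 to 0,03) per printed range, for 72 h. Cells fixed in 10% TCA, stained with 0.4% SRB, dye dissolved in 10 mM Tris, A515 read. IC50 derived after DMSO normalization.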

HepG2 = assay: Cytotoxicity against human HepG2 cells after 72 hrs by SRB assay; assay type: functional, cell-based; conditions: hepg2; in short: as §1
SNU-475 = assay: Cytotoxicity against human SNU475 cells after 72 hrs by SRB assay; assay type: functional, cell-based; in short: as §1
Huh-7 [2] = assay: Cytotoxicity against human HuH7 cells after 72 hrs by SRB assay; assay type: functional, cell-based; conditions: for IC50: huh-7; for pIC50: Homo sapiens, Huh-7, 72 h, read-out: IC50; in short: as §1
MCF-12A = assay: Cytotoxicity against human MCF12A cells after 72 hrs by SRB assay; assay type: cell-based; conditions: for IC50: mcf-12a; for pIC50: Homo sapiens, MCF-12A, 72 h, read-out: IC50
HCT-116 = assay: Cytotoxicity against human HCT116 cells after 72 hrs by SRB assay; assay type: functional, cell-based; conditions: for pIC50: Homo sapiens, HCT-116, 72 h, read-out: IC50; in short: as §1
Hep 3B2 = assay: Cytotoxicity against human Hep3B cells after 72 hrs by SRB assay; assay type: functional, cell-based; in short: as §1
MCF7 = assay: Cytotoxicity against human MCF7 cells after 72 hrs by SRB assay; assay type: functional, cell-based; conditions: for pIC50: Homo sapiens, MCF7, 72 h, read-out: IC50; in short: as §1
[3] = Cytotoxicity against human FOCUS cells after 72 hrs by SRB assay; assay type: functional, cell-based; in short: as §1
Mahlavu [4] = assay: Induction of apoptosis in human Mahlavu cells assessed as increase in cytochrome C levels by Hoechst staining-based assay; assay type: functional, cell-based
In short: (§2)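 Cells were seeded on coverslips and treated after 24 h with compound at a single concentration for 72 h. Camptothecin was the positive control, with DMSO solvent control at matched volume. Cells were fixed in ice-cold methanol for 15 min, then given anti-cytochrome c (1:100 in 0.1% TBS-Tween) for 1 h and FITC secondary (1:200) for 1 h. Nuclei were counterstained and imaged by fluorescence microscopy.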

Huh-7 [5] = assay: Induction of apoptosis in human HuH7 cells assessed as increase in cytochrome C levels by Hoechst staining-based assay; assay type: functional, cell-based; in short: as §2
Mahlavu [6] = assay: Induction of apoptosis in human Mahlavu cells assessed as late apoptotic cells at 1 uM after 24 hrs by Annexin V-FITC/propidium iodide staining-based flow cytometric analysis (reference value: 1.28%); assay type: functional
Mahlavu [7] = assay: Induction of apoptosis in human Mahlavu cells assessed as early apoptotic cells at 1 uM after 48 hrs by Annexin V-FITC/propidium iodide staining-based flow cytometric analysis (reference value: 0%); assay type: functional
Huh-7 [8] = assay: Induction of apoptosis in human HuH7 cells assessed as necrotic cells at 1 uM after 24 hrs by Annexin V-FITC/propidium iodide staining-based flow cytometric analysis (reference value: 0.03%); assay type: functional
Mahlavu [9] = assay: Induction of apoptosis in human Mahlavu cells assessed as necrotic cells at 1 uM after 72 hrs by Annexin V-FITC/propidium iodide staining-based flow cytometric analysis (reference value: 0.22%); assay type: functional
Mahlavu [10] = assay: Induction of apoptosis in human Mahlavu cells assessed as viable cells at 1 uM after 72 hrs by Annexin V-FITC/propidium iodide staining-based flow cytometric analysis (reference value: 96.05%); assay type: functional; conditions: read-out: Activity
Huh-7 [11] = assay: Induction of apoptosis in human HuH7 cells assessed as early apoptotic cells at 1 uM after 72 hrs by Annexin V-FITC/propidium iodide staining-based flow cytometric analysis (reference value: 0.03%); assay type: functional
Huh-7 [12] = assay: Induction of apoptosis in human HuH7 cells assessed as early apoptotic cells at 1 uM after 48 hrs by Annexin V-FITC/propidium iodide staining-based flow cytometric analysis (reference value: 0.02%); assay type: functional
Mahlavu [13] = assay: Induction of apoptosis in human Mahlavu cells assessed as early apoptotic cells at 1 uM after 72 hrs by Annexin V-FITC/propidium iodide staining-based flow cytometric analysis (reference value: 0.24%); assay type: functional
Huh-7 [14] = assay: Induction of apoptosis in human HuH7 cells assessed as necrotic cells at 1 uM after 72 hrs by Annexin V-FITC/propidium iodide staining-based flow cytometric analysis (reference value: 0.43%); assay type: functional
Huh-7 [15] = assay: Induction of apoptosis in human HuH7 cells assessed as viable cells at 1 uM after 24 hrs by Annexin V-FITC/propidium iodide staining-based flow cytometric analysis (reference value: 97.30%); assay type: functional; conditions: Huh-7, 24 h, read-out: Activity
Huh-7 [16] = assay: Induction of apoptosis in human HuH7 cells assessed as necrotic cells at 1 uM after 48 hrs by Annexin V-FITC/propidium iodide staining-based flow cytometric analysis (reference value: 0.02%); assay type: functional
Huh-7 [17] = assay: Induction of apoptosis in human HuH7 cells assessed as early apoptotic cells at 1 uM after 24 hrs by Annexin V-FITC/propidium iodide staining-based flow cytometric analysis (reference value: 0.17%); assay type: functional
Mahlavu [18] = assay: Induction of apoptosis in human Mahlavu cells assessed as late apoptotic cells at 1 uM after 48 hrs by Annexin V-FITC/propidium iodide staining-based flow cytometric analysis (reference value: 1.45%); assay type: functional
Mahlavu [19] = assay: Induction of apoptosis in human Mahlavu cells assessed as viable cells at 1 uM after 48 hrs by Annexin V-FITC/propidium iodide staining-based flow cytometric analysis (reference value: 98.48%); assay type: functional; conditions: read-out: Activity
Mahlavu [20] = assay: Induction of apoptosis in human Mahlavu cells assessed as necrotic cells at 1 uM after 48 hrs by Annexin V-FITC/propidium iodide staining-based flow cytometric analysis (reference value: 0.07%); assay type: functional
Mahlavu [21] = assay: Induction of apoptosis in human Mahlavu cells assessed as early apoptotic cells at 1 uM after 24 hrs by Annexin V-FITC/propidium iodide staining-based flow cytometric analysis (reference value: 0.09%); assay type: functional
Mahlavu [22] = assay: Induction of apoptosis in human Mahlavu cells assessed as apoptotic body formation at 1 uM by Hoechst staining-based assay; assay type: functional, cell-based
Huh-7 [23] = assay: Induction of apoptosis in human HuH7 cells assessed as late apoptotic cells at 1 uM after 24 hrs by Annexin V-FITC/propidium iodide staining-based flow cytometric analysis (reference value: 2.51%); assay type: functional
Huh-7 [24] = assay: Induction of apoptosis in human HuH7 cells assessed as late apoptotic cells at 1 uM after 72 hrs by Annexin V-FITC/propidium iodide staining-based flow cytometric analysis (reference value: 2.34%); assay type: functional
Mahlavu [25] = assay: Induction of apoptosis in human Mahlavu cells assessed as viable cells at 1 uM after 24 hrs by Annexin V-FITC/propidium iodide staining-based flow cytometric analysis (reference value: 98.51%); assay type: functional; conditions: read-out: Activity
Huh-7 [26] = assay: Induction of apoptosis in human HuH7 cells assessed as viable cells at 1 uM after 72 hrs by Annexin V-FITC/propidium iodide staining-based flow cytometric analysis (reference value: 97.20%); assay type: functional; conditions: Huh-7, 72 h, read-out: Activity
Mahlavu [27] = assay: Induction of apoptosis in human Mahlavu cells assessed as necrotic cells at 1 uM after 24 hrs by Annexin V-FITC/propidium iodide staining-based flow cytometric analysis (reference value: 0.13%); assay type: functional
MCF-10A = assay: Cytotoxicity against human MCF10A cells after 72 hrs by SRB assay; assay type: cell-based
Huh-7 [28] = assay: Induction of apoptosis in human HuH7 cells assessed as viable cells at 1 uM after 48 hrs by Annexin V-FITC/propidium iodide staining-based flow cytometric analysis (reference value: 97.42%); assay type: functional; conditions: Huh-7, 48 h, read-out: Activity
Mahlavu [29] = assay: Induction of apoptosis in human Mahlavu cells assessed as chromatin condensation at 1 uM by Hoechst staining-based assay; assay type: functional, cell-based
Mahlavu [30] = assay: Induction of apoptosis in human Mahlavu cells assessed as late apoptotic cells at 1 uM after 72 hrs by Annexin V-FITC/propidium iodide staining-based flow cytometric analysis (reference value: 3.48%); assay type: functional
Huh-7 [31] = assay: Induction of apoptosis in human HuH7 cells assessed as late apoptotic cells at 1 uM after 48 hrs by Annexin V-FITC/propidium iodide staining-based flow cytometric analysis (reference value: 2.53%); assay type: functional

COc1ccc2cc(CN3CCCCC3C(=O)[O-])c3cc(OC)c(OC)cc3c2c1.[K+] (configuration not stated)
IC50 (Mahlavu [1]): Not Active
IC50 (HepG2): Not Active
IC50 (SNU-475; snu-475): Not Active
IC50 (Huh-7 [2]): Not Active
IC50 (MCF-12A): Non-Toxic
IC50 (HCT-116; hct-116): Not Active
IC50 (Hep 3B2; hep 3b2): Not Active
IC50 (MCF7; mcf7): Not Active
IC50 [3]: Not Active

COc1ccc2c3c(c4cc(OC)c(OC)cc4c2c1)CN1CCCCC1C3=O (configuration not stated)
pIC50 (Mahlavu [1]): 4.46
IC50 (HepG2): Not Active
pIC50 (SNU-475; Homo sapiens, SNU-475, 72 h, read-out: IC50): 4.72
pIC50 (Huh-7 [2]): 4.92
IC50 (MCF-12A): Non-Toxic
pIC50 (HCT-116): 5.09
pIC50 (Hep 3B2; Homo sapiens, Hep3B, 72 h, read-out: IC50): 4.35
pIC50 (MCF7): 5.15
pIC50 ([3]; Homo sapiens, 72 h, read-out: IC50): 5.30

COc1ccc(/C=C(/C(=O)NCCCn2ccnc2)c2ccc(OC)c(OC)c2)cc1
IC50 (Mahlavu [1]): Not Active
IC50 (Huh-7 [2]): Not Active

COc1ccc2cc(C(=O)NCCCn3ccnc3)c3cc(OC)c(OC)cc3c2c1
pIC50 (Mahlavu [1]): 4.27
pIC50 (Huh-7 [2]): 4.72

COc1ccc(/C=C(/CNCCCn2ccnc2)c2ccc(OC)c(OC)c2)cc1
pIC50 (Mahlavu [1]): 4.86
pIC50 (Huh-7 [2]): 5.03

COc1ccc2cc(CNCCCn3ccnc3)c3cc(OC)c(OC)cc3c2c1
IC50 (Mahlavu [1]): Not Active
IC50 (Huh-7 [2]): Not Active

CC[C@@]1(O)C(=O)OCc2c1cc1n(c2=O)Cc2cc3ccccc3nc2-1
Activity (Mahlavu [4]): Active
Activity (Huh-7 [5]): Active

COc1ccc2c3c(c4cc(OC)c(OC)cc4c2c1)CN1CCCC[C@@H]1[C@@H]3O (racemic)
pIC50 (Mahlavu [1]): < 7.30
Activity (Mahlavu [6]): 6.72%
Activity (Mahlavu [7]): 0%
Activity (Huh-7 [8]): 0.02%
Activity (Mahlavu [9]): 1.59%
viability at 1 µM (Mahlavu [10]): 29.4%
Activity (Huh-7 [11]): 0%
Activity (Huh-7 [12]): 0.07%
Activity (Mahlavu [13]): 0%
Activity (Huh-7 [14]): 0.16%
viability at 1 µM (Huh-7 [15]): 99.1%
Activity (Huh-7 [16]): 0.21%
Activity (Huh-7 [17]): 0.05%
Activity (Mahlavu [18]): 29.29%
viability at 1 µM (Mahlavu [19]): 70.2%
Activity (Mahlavu [20]): 0.54%
Activity (Mahlavu [21]): 0.03%
Activity (Mahlavu [22]): Active
pIC50 (Huh-7 [2]): 7.77
Activity (Huh-7 [23]): 0.82%
Activity (Huh-7 [24]): 16.83%
pIC50 (MCF-12A): 7.00
pIC50 (HCT-116): 8.15
pIC50 (MCF7): 7.68
viability at 1 µM (Mahlavu [25]): 92.7%
viability at 1 µM (Huh-7 [26]): 83%
Activity (Mahlavu [27]): 0.58%
pIC50 (MCF-10A): 6.85
viability at 1 µM (Huh-7 [28]): 93%
Activity (Mahlavu [29]): Active
Activity (Mahlavu [30]): 69.05%
Activity (Huh-7 [31]): 6.75%

COc1ccc2c3c(c4cc(OC)c(OC)cc4c2c1)CN1CCCC[C@@H]1[C@H]3O (racemic)
pIC50 (Mahlavu [1]): < 7.30
Activity (Mahlavu [6]): 3.47%
Activity (Mahlavu [7]): 0%
Activity (Huh-7 [8]): 0.07%
Activity (Mahlavu [9]): 0.61%
viability at 1 µM (Mahlavu [10]): 88.9%
Activity (Huh-7 [11]): 0.05%
Activity (Huh-7 [12]): 0.07%
Activity (Mahlavu [13]): 0%
Activity (Huh-7 [14]): 0.23%
viability at 1 µM (Huh-7 [15]): 99.1%
Activity (Huh-7 [16]): 0.13%
Activity (Huh-7 [17]): 0%
Activity (Mahlavu [18]): 5.9%
viability at 1 µM (Mahlavu [19]): 93.8%
Activity (Mahlavu [20]): 0.32%
Activity (Mahlavu [21]): 0.02%
Activity (Mahlavu [22]): Active
pIC50 (Huh-7 [2]): 6.51
Activity (Huh-7 [23]): 0.81%
Activity (Huh-7 [24]): 4.69%
pIC50 (MCF-12A): < 7.30
pIC50 (HCT-116): 7.37
pIC50 (MCF7): 7.80
viability at 1 µM (Mahlavu [25]): 96.2%
viability at 1 µM (Huh-7 [26]): 95%
Activity (Mahlavu [27]): 0.33%
pIC50 (MCF-10A): 6.10
viability at 1 µM (Huh-7 [28]): 96.4%
Activity (Mahlavu [29]): Active
Activity (Mahlavu [30]): 10.53%
Activity (Huh-7 [31]): 3.38%
